What was measured:
[1] = Octanol-water partition coefficient, logD of the compound in PBS at pH 7.4 by liquid chromatography based mass spectrometric analysis; format: physicochemical
In short: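 Shake-flask method: 3.0 mg compound dissolved in PBS-saturated n-octanol and rotated 24 h at room temperature. The octanol phase was then mixed with octanol-saturated PBS, rotated another 24 h and centrifuged. Both phases quantified by LC-MS against a standard curve, and log P = log(C octanol/C water).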

HT-29 = experiment: Cytotoxicity against human HT-29 cells incubated for 72 hrs by MTT assay; format: functional, cell-based; details: HT-29, 72 h
In short: (§1)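 Cells seeded at 4000/well, incubated overnight, then exposed to a range of concentrations, or DMSO vehicle, for 72 h. MTT (5 mg/mL solution) added for 4 h and formazan dissolved in DMSO. Absorbance read at 570 nm, and IC50 derived from the curves. Tumor lines were grown in RPMI 1640; HUVEC, HaCaT and LO2 were grown in DMEM, each with 10% FBS at 37 °C and 5% CO2.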

NCI-H460 [2] = experiment: Cytotoxicity against human NCI-H460 cells incubated for 72 hrs by MTT assay; format: functional, cell-based; details: NCI-H460, 72 h; in short: as §1
[3] = Cytotoxicity against human L02 cells incubated for 72 hrs by MTT assay; format: toxicity, cell-based; in short: as §1
NCI-H1975 [4] = experiment: Cytotoxicity against Glut1 knocked down human NCI-H1975 cells transfected with KDV assessed as decrease in cell viability incubated for 72 hrs by MTT assay; format: functional, cell-based; details: NCI-H1975, 72 h
In short: (§2)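 Stable Glut-1 knockdown (KD1, KD2, vector KD V) or overexpression (OE, vector OE V) NCI-H1975 cells made by 12 h lentiviral infection, 72 h culture, then 14 days puromycin selection; Glut-1 confirmed by Western blot. Cells seeded at 4000/well overnight, dosed over a concentration range or DMSO for 72 h. MTT read at 570 nm; IC50 from ≥3 replicates.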

NCI-H1975 [5] = experiment: Cytotoxicity against human NCI-H1975 cells transfected with OE V overexpressing Glut1assessed as decrease in cell viability incubated for 72 hrs by MTT assay; format: functional, cell-based; details: NCI-H1975, 72 h; in short: as §2
NCI-H460 [6] = experiment: Induction of apoptosis in human NCI-H460 cells assessed as early apoptotic cells at 1 uM measured after 48 hrs by Annexin V-FITC/PI staining method (reference value: 3.26%); format: functional
NCI-H460 [7] = experiment: Induction of apoptosis in human NCI-H460 cells assessed as late apoptotic cells at 1 uM measured after 48 hrs by Annexin V-FITC/PI staining method (reference value: 8.47%); format: functional
NCI-H460 [8] = experiment: Induction of apoptosis in human NCI-H460 cells assessed as necrotic cells at 1 uM measured after 48 hrs by Annexin V-FITC/PI staining method (reference value: 1.62%); format: functional
NCI-H460 [9] = experiment: Induction of apoptosis in human NCI-H460 cells assessed as viable cells at 20 uM measured after 48 hrs by Annexin V-FITC/PI staining method (reference value: 86.7%); format: functional; details: read-out: Activity
NCI-H460 [10] = experiment: Induction of apoptosis in human NCI-H460 cells assessed as late apoptotic cells at 50 uM measured after 48 hrs by Annexin V-FITC/PI staining method (reference value: 8.47%); format: functional
NCI-H460 [11] = experiment: Induction of apoptosis in human NCI-H460 cells assessed as necrotic cells at 50 uM measured after 48 hrs by Annexin V-FITC/PI staining method (reference value: 1.62%); format: functional
[12] = Stability in mouse serum measured after 8 hrs by HPLC analysis; format: ADME, cell-free
[13] = Stability in mouse serum assessed as unchanged fraction measured after 72 hrs by HPLC analysis relative to control; format: ADME, cell-free; details: read-out: Stability
In short: (§3)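 15 µM test agent incubated with human or mouse serum at 37 °C for 0, 0.5, 1, 8, 12, 18, 60 and 72 h. Samples stored at −80 °C, protein precipitated with 200 µL methanol, vortexed and sonicated 5 min. Intact agent and released triptolide measured by HPLC at 220 nm, in duplicate.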

[14] = Stability in human serum measured upto 72 hrs by HPLC analysis; format: ADME, cell-free; in short: as §3
[15] = Half life in NCI-H1975 tumor bearing nude mouse model serum at 1 mg/kg, iv; format: ADME, organism-based
[16] = Drug distribution in NCI-H1975 tumor bearing nude mouse model assessed as tumor to heart ratio of triptolide metabolite at 2 mg/kg, iv by LC-MS analysis; format: ADME, organism-based; details: in vivo
In short: (§4)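 NCI-H1975 xenograft mice, tumors about 500 mm3, 3 per group, fasted 12 h with water available. Given 2 mg/kg iv and sacrificed 1 h later. Heart, liver, lung, kidney and tumor weighed and flash-frozen. 1.0 g tissue homogenized in 2.0 mL saline, methanol-precipitated, reconstituted. Parent, triptolide succinate and triptolide measured by LC-MS; tumor/organ ratios calculated.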

[17] = Drug distribution in NCI-H1975 tumor bearing nude mouse model assessed as tumor to lung ratio of triptolide metabolite at 2 mg/kg, iv by LC-MS analysis; format: ADME, organism-based; details: in vivo; in short: as §4
[18] = Drug distribution in NCI-H1975 tumor bearing nude mouse model assessed as tumor to kidney ratio of triptolide metabolite at 2 mg/kg, iv by LC-MS analysis; format: ADME, organism-based; details: in vivo; in short: as §4
[19] = Toxicity in BALB/c nude mouse xenografted with human NCI-H1975 cells assessed as decreased spermatogenic cells at 2 mg/kg administered ip, qd for 2 weeks; details: in vivo, 336 h
[20] = Toxicity in BALB/c nude mouse xenografted with human NCI-H1975 cells assessed as irregular spermatogenic tubules at 2 mg/kg administered ip, qd for 2 weeks; details: in vivo, 336 h
[21] = Toxicity in BALB/c nude mouse xenografted with human NCI-H1975 cells assessed as morphological change in lung at 1 to 2 mg/kg administered ip, qd for 2 weeks; details: in vivo, 336 h
[22] = Toxicity in BALB/c nude mouse xenografted with human NCI-H1975 cells assessed as morphological change in heart at 1 to 2 mg/kg administered ip, qd for 2 weeks; details: in vivo, 336 h
[23] = Toxicity in BALB/c nude mouse xenografted with human NCI-H1975 cells assessed as morphological change in kidney at 1 to 2 mg/kg administered ip, qd for 2 weeks; details: in vivo, 336 h
NCI-H1975 [24] = experiment: Antitumor activity against human NCI-H1975 cells xenografted in BALB/c nude mouse assessed as tumor growth inhibition at 1 mg/kg, ip, qd for 2 weeks relative to control; details: NCI-H1975, 336 h, read-out: TGI
NCI-H1975 [25] = experiment: Antitumor activity against human NCI-H1975 cells xenografted in BALB/c nude mouse assessed as tumor growth inhibition at 2 mg/kg, ip, qd for 2 weeks relative to control; details: NCI-H1975, 336 h, read-out: TGI
[26] = Toxicity in BALB/c nude mouse xenografted with human NCI-H1975 cells assessed as loss of body weight at 1 to 2 mg/kg administered ip, qd for 2 weeks measured every 3 days; details: in vivo, 336 h

- logD [1]: -0.347
- Stability [12]: Stable
- remaining at 72 h [13]: 66%
- Stability [14]: Stable
- half-life [15]: 19.2 min
- Ratio [16]: 7.3
- Ratio [17]: 15.5
- Ratio [18]: 18.8
SMILES: CC(C)[C@]12O[C@H]1[C@@H]1O[C@]13[C@]1(O[C@H]1C[C@H]1C4=C(CC[C@@]13C)C(=O)OC4)[C@@H]2OC(=O)CCC(=O)O[C@H]1C(O)O[C@H](CO)[C@@H](O)[C@@H]1O (some centres not stated)
- IC50 (HT-29): 2190 nM
- IC50 (NCI-H460 [2]): 870 nM
- IC50 at 72 h [3]: 1320 nM
- IC50 (NCI-H1975 [4]): 2870 nM
- IC50 (NCI-H1975 [5]): 5270 nM
- Activity (NCI-H460 [6]): 7.09%
- Activity (NCI-H460 [7]): 7.68%
- Activity (NCI-H460 [8]): 0.85%
- viability at 20 µM (NCI-H460 [9]): 32.6%
- Activity (NCI-H460 [10]): 21.4%
- Activity (NCI-H460 [11]): 5.77%
- Activity [19]: Toxic
- Activity [20]: Toxic
- Activity [21]: Non-Toxic
- Activity [22]: Non-Toxic
- Activity [23]: Non-Toxic
- inhibition in vivo at 1 mg/kg (NCI-H1975 [24]): 75.4%
- inhibition in vivo at 2 mg/kg (NCI-H1975 [25]): 90.4%
- Activity [26]: Non-Toxic

— ChEMBL document CHEMBL5104115, “Design, synthesis of novel triptolide-glucose conjugates targeting glucose Transporter-1 and their selective antitumor effect” (Eur J Med Chem, 2022)
